Experimental data reported in ChEMBL document CHEMBL5344432, “Identification of a Dual Autophagy and REV-ERB Inhibitor with in Vivo Anticancer Efficacy” (J Med Chem, 2024).
Calls of active or inactive are those of the source. No cut-off for these calls is given here.

Legend:
[1] = Cytotoxicity against HMECs; format: toxicity, cell-based, HMEC; details: human, HMEC cells
Summary of the method: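 BT-474 breast cancer cells and nontumorigenic HMECs treated 48 h with concentrations up to 30 μM. CC50 derived from concentration–response viability plots. Values >30 μM assigned when viability fell by less than 50% of vehicle at 30 μM. Mean ± SEM, n ≥ 3.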

[2] = Metabolic stability in mouse liver microsomes assessed as half life preincubated for 15 mins followed by NADPH addition and measured after 1 to 2 hrs by LC-MS/MS analysis; format: ADME, Microsome; details: liver microsomes, time 75-135 min
Summary of the method: (§1)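 Microsomal stability assessed in mouse, human, rat or dog liver microsomes with NADPH cofactor. Half-life and percent parent remaining at 60 and 120 min reported. Mean of at least two independent experiments, each in two technical replicates.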

[3] = Metabolic stability in mouse liver microsomes assessed as parent compound remaining preincubated for 15 mins followed by NADPH addition and measured after 1 hr by LC-MS/MS analysis; format: ADME, Microsome; details: time 75 min, read-out: Stability; summary of the method: as §1
[4] = Metabolic stability in mouse liver microsomes assessed as parent compound remaining preincubated for 15 mins followed by NADPH addition and measured after 2 hrs by LC-MS/MS analysis; format: ADME, Microsome; details: time 135 min, read-out: Stability; summary of the method: as §1
[5] = Metabolic stability in human liver microsomes assessed as half life preincubated for 15 mins followed by NADPH addition and measured after 1 to 2 hrs by LC-MS/MS analysis; format: ADME, Microsome; details: liver microsomes, time 75-135 min; summary of the method: as §1
[6] = Metabolic stability in human liver microsomes assessed as parent compound remaining preincubated for 15 mins followed by NADPH addition and measured after 2 hrs by LC-MS/MS analysis; format: ADME, Microsome; details: time 135 min, read-out: Stability; summary of the method: as §1
[7] = Metabolic stability in rat liver microsomes assessed as half life preincubated for 15 mins followed by NADPH addition and measured after 1 to 2 hrs by LC-MS/MS analysis; format: ADME, Microsome; details: liver microsomes, time 75-135 min; summary of the method: as §1
[8] = Metabolic stability in rat liver microsomes assessed as parent compound remaining preincubated for 15 mins followed by NADPH addition and measured after 1 to 2 hrs by LC-MS/MS analysis; format: ADME, Microsome; details: time 75-135 min; summary of the method: as §1
[9] = test system: BT-474; assay: Induction of apoptosis in human BT-474 cells assessed as increase in cleaved PARP level after 24 hrs; format: functional, cell-based; details: dose 2.5-10 µM
Summary of the method: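 BT-474 cells treated at a range of concentrations. Apoptosis read out as caspase activity and as cleaved PARP protein by immunoblot.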

[10] = test system: MDA-MB-231; assay: Cytotoxicity against human MDA-MB-231 cells; format: functional
Summary of the method: (§2)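 Human cancer lines (A375, MDA-MB-231, OMM-1, UPMM-2, CAPAN-2, HepG2, HT-29, HCT116) treated up to 30 μM. CC50 derived from concentration–response viability plots. Mean ± SEM, n ≥ 6. Two-tailed unpaired t test used between compounds.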

[11] = Cytotoxicity against human OMM-1 cells; format: functional; summary of the method: as §2
[12] = test system: HepG2; assay: Cytotoxicity against human HepG2 cells; format: functional; summary of the method: as §2
[13] = Half life in CD1 mouse at 10 mg/kg, ip measured upto 24 hrs; format: ADME, organism-based; details: in vivo
Summary of the method: (§3)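 Female CD1 mice given a single 10 mg/kg ip dose. Plasma concentration–time profile analyzed by noncompartmental analysis for half-life and volume of distribution. A two-compartment model was also fitted.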

[14] = Cmax in CD1 mouse at 10 mg/kg, ip measured upto 24 hrs; format: ADME, organism-based; set-up: dose 10 mg/kg, time < 24 hrs, route ip; details: in vivo; summary of the method: as §3
[15] = Tolerability in CD1 mouse assessed as appearance of arched backs at 138 micromol/kg, ip; format: toxicity; details: in vivo, dose 138 µmol/kg
Summary of the method: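 Female CD1 mice given daily ip injections at 138 μmol/kg (62 mg/kg). Animals observed for arched backs and lethargy.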

[16] = Tolerability in CD1 mouse assessed as reduction in body weight at 138 micromol/kg, ip measured after 2 days; format: toxicity, organism-based; details: in vivo, 48 h, dose 138 µmol/kg, time 2 day
Summary of the method: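 Body weight tracked in female CD1 mice under three regimens: 138 μmol/kg (62 mg/kg) ip daily, assessed after 2 days; 138 μmol/kg every other day over 8 days; 69 μmol/kg (31 mg/kg) daily over 8 days.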

[17] = Tolerability in CD1 mouse assessed as change in body weight at 69 micromol/kg, ip administered as 3 days on and 2 days off schedule and measured after 15 days; format: toxicity, organism-based; details: in vivo, 360 h, dose 69 µmol/kg, time 15 day
Summary of the method: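 Female CD1 mice given 69 μmol/kg (31 mg/kg) ip, 3 days daily then 2 days off, or saline. Body weight, food intake and water intake monitored daily for 15 days. Weight expressed relative to the day before treatment (100%). Mean ± SEM, n = 3.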

[18] = test system: A-375; assay: Antitumor activity against human A-375 cells xenografted in NMRI-Foxn1nu mouse assessed as effect on autophagy by measuring increase in GFP-LC3-II expression at 30 mg/kg, ip administered for 2 days by immunoblotting analysis; format: functional, organism-based; details: time 2.0 day
Summary of the method: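 Female NMRI-Foxn1nu mice bearing flank subcutaneous xenografts of GFP-LC3 reporter A375 cells, matched for tumor size, given 30 mg/kg ip or saline for 2 days. Euthanized 48 h after first injection. Tumor lysates immunoblotted with anti-LC3B for GFP-LC3-I and GFP-LC3-II. n = 3; unpaired two-tailed t test versus saline.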

[19] = Inhibition of REV-ERBbeta (unknown origin) transcription expressed in HEK293 cells incubated for 24 hrs by gaussia luciferase based assay; format: cell-based; details: Homo sapiens, HEK293, 24 h
Summary of the method: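 HEK-293 cells cotransfected with REV-ERBβ and a luciferase reporter driven by two repeats of a REV-ERB response element (RevRE) consensus, then treated across a concentration range. Luciferase activity is expressed as fold of DMSO vehicle, mean ± SEM, n = 6, and EC50 is taken from the concentration-response curve. A parallel reporter carrying a mutated RevRE served as a specificity control.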

[20] = test system: HEK293; assay: Inhibition of REV-ERBbeta (unknown origin) transcription expressed in HEK293 cells harboring mutated RevRE incubated for 24 hrs by gaussia luciferase based assay; format: cell-based; details: Homo sapiens
Summary of the method: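 HEK-293 cells cotransfected with REV-ERBβ and a luciferase reporter bearing a mutated RevRE that REV-ERB cannot bind. Luciferase activity expressed as fold over DMSO vehicle. Mean ± SEM, n = 6.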

[21] = test system: BT-474; assay: Inhibition of REV-ERBbeta in REV-ERBbeta knockout human BT-474 cells assessed as induction of BMAL1 expression at 5 uM after 24 hrs by qRT-PCR analysis; format: cell-based
[22] = test system: A375 (human); assay: Inhibition of autophagy in human A375 cells expressing EGFP-LC3B assessed as increase in SQSTM1 protein level at 2.5 uM after 24 hrs by immunoblotting analysis
[23] = Metabolic stability in mouse liver microsomes assessed as half-life preincubated for 15 mins followed by UDPGA addition and measured after 2 hrs by LC-MS/MS analysis
[24] = test system: Mus musculus; assay: In vivo inhibition of REV-ERB in human A375 cells xenografted in NMRI-Foxn1nu mouse assessed as increase in BMAL1 gene expression at 30 mg/kg, ip administered for 2 days and measured after 48 hrs

half-life [2]: > 2 h
remaining at 1 h [3]: 84%
remaining at 2 h [4]: 72%
half-life [5]: > 2 h
remaining at 2 h [6]: 68%
half-life [7]: > 1 h
Stability [8]: 98%
t1/2 [13]: 9.67 h
Cmax [14]: 280.23 ng/mL
EC50 [19]: 3610 nM
t1/2 at 2 h [23]: > 2 h
SMILES: Fc1ccc(C2(NCc3ccc(F)c(CC4CCNCC4)c3)CCCC2)cc1
CC50 [1]: > 30000 nM
Activity [9]: Dose-Dependent Effect
CC50 [10]: 2970 nM
CC50 [11]: 1140 nM
CC50 [12]: 1490 nM
Activity [15]: Non-Toxic
Activity [16]: Toxic
Activity [17]: Non-Toxic
Activity [18]: Active
inhibition [20]: inactive
inhibition [21]: inactive
inhibition [22]: Active
inhibition [24]: Active
